From ChEMBL document CHEMBL1649083, “Discovery of novel inhibitors of the NorA multidrug transporter of Staphylococcus aureus” (2011)

The compounds below were run against T1, Quinolone resistance protein NorA (Staphylococcus aureus) (UniProt P0A0J7) (assay: Inhibition of NorA in Staphylococcus aureus 1199B assessed as reduction in ethidium bromide efflux at 50 uM by fluorimetry after 5 mins).
T1 sequence (whole entry): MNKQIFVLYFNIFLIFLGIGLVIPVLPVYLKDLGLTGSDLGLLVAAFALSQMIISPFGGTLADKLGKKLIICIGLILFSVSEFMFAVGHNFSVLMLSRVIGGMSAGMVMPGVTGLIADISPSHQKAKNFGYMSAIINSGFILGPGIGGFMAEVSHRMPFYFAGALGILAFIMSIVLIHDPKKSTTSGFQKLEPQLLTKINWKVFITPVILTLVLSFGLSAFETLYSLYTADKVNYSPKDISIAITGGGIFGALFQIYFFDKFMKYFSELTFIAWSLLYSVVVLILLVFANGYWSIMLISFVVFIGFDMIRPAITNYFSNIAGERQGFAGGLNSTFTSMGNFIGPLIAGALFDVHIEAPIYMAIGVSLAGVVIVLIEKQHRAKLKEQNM
In short: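 S. aureus SA-1199B (NorA overexpressing via promoter up-mutation; GrlA A116E), EtBr-loaded cells. EtBr loss measured fluorometrically over a 5 min time course, in duplicate, as mean total efflux. Percent reduction calculated versus efflux without compound. Test compound at 50 μM; increasing concentrations were also run for dose-response profiles.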
CCN(CC)CCOc1ccc(-c2cc(=O)c3ccccc3n2C)cc1 showed an inhibition of 1.7%.
With CCOc1ccc(-c2cc(=O)c3ccccc3n2C)cc1 the inhibition was 10.8%.
CN(C)CCOc1ccc(-c2cc(=O)c3ccccc3n2C)cc1 showed an inhibition of 4.4%.
CCCOc1ccc(-c2cc(=O)c3cc(OC)c(OC)cc3n2C)cc1 was tested, and the inhibition was 0%.
CN1CC[C@H](c2ccc(F)cc2)[C@@H](COc2ccc3c(c2)OCO3)C1 was tested, and the inhibition was 85%.
Cc1c(NS(=O)(=O)c2ccc(F)cc2)c(=O)n(-c2ccccc2)n1C gave an inhibition of 3.2%.
OCCN1CCN(CC/C=C2\c3ccccc3Sc3ccc(C(F)(F)F)cc32)CC1 was tested, and the inhibition was 72%.
In the case of COc1ccc(/C=C/C(=O)NCCc2c[nH]c3ccccc23)cc1OC, the inhibition is reported as 84%.
C[C@H](O)c1cccc(NC(=O)CC(c2ccccc2)c2ccccc2)c1 showed an inhibition of 31.4%.
Compound CCOC(=O)c1cn(C2CC2)c2c(C)c(N3CCC4=C(C3)/C(=N/OC)CCS4)c(N)cc2c1=O has an inhibition of 54.4%.
With CCOC(=O)c1cn(C2CC2)c2cc(N3CCNCC3)c(F)cc2c1=O the inhibition was 20.8%.
Compound Cc1ccc(N2CCN(C3=Nc4cc(Cl)ccc4Oc4ccccc43)CC2)cc1 has an inhibition of 35.1%.
With CCN(CC)CCOc1cc(-c2ccc(OCCN3CCCCC3)cc2)nc2ccccc12 the inhibition was 65.6%.
With OCCN1CCN(CC/C=C2/c3ccccc3Sc3ccc(C(F)(F)F)cc32)CC1 the inhibition was 82%.
CCOC(=O)c1cn(C2CC2)c2c(C)c(N3CCC4=C(C3)C(O)CCS4)c(N)cc2c1=O (centres undefined) gave an inhibition of 47.3%.
In the case of OCCN1CCN(CCCN2c3ccccc3Sc3ccc(C(F)(F)F)cc32)CC1, the inhibition is reported as 75%.
CCOC(=O)c1cn(C2CC2)c2c(C)c(N3CCC4=C(C3)/C(=N/O)CCS4)c(N)cc2c1=O gave an inhibition of 36.2%.
In the case of CCOc1cc(C2C(C#N)=C(N)Oc3[nH]nc(C)c32)ccc1OCc1cccc(F)c1 (single isomer, unassigned), the inhibition is reported as 4.9%.
COc1ccc(OC[C@@H]2CN(C)CC[C@H]2c2ccccc2)cc1 (relative stereo) showed an inhibition of 50%.
Work on CCCOc1ccc(-c2cc(=O)c3ccccc3n2CCN2CCCCC2)cc1 yielded an inhibition of 75.1%.
COc1cccc(CNC(C)C(O)c2ccccc2)c1 (centres undefined) was tested, and the inhibition was 2.8%.
COc1ccc(OC[C@H]2CN(C)CC[C@@H]2c2ccccc2)cc1 was tested, and the inhibition was 47%.
Compound CCOC(=O)c1cn(C2CC2)c2cc(N3CCC4=C(C3)C(=O)CCS4)c(N)cc2c1=O has an inhibition of 35.7%.
In the case of CN1C(=O)S/C(=C/c2ccc(-c3cc(C(=O)O)ccc3Cl)o2)C1=O, the inhibition is reported as 20.9%.
Compound Cc1ccc(S(=O)(=O)Nc2ccc3c(c2)ncn3-c2ccccc2)cc1 has an inhibition of 0%.
With CCCCOc1ccc([C@H]2C(C#N)=C(N)Oc3cc(N(CC)CC)ccc32)cc1 the inhibition was 20.5%.
COc1ccc(-c2cc(=O)c3ccccc3n2C)cc1 showed an inhibition of 0%.
In the case of COCCN1C(=O)/C(=C/c2ccc(O[C@@H](C)C(=O)O)c(OC)c2)S/C1=N\c1ccccc1, the inhibition is reported as 10.6%.
In the case of CCCOc1ccc(-c2cc(=O)c3ccccc3n2CCN(CC)CC)cc1, the inhibition is reported as 57.3%.
COc1cc(/C=C2\S/C(=N\c3ccccc3)N(c3ccccc3)C2=O)cc(Cl)c1OCC(N)=O was tested, and the inhibition was 18.3%.
For O=C(CSc1nnc(CNc2ccc(F)cc2)o1)N1c2ccccc2Sc2ccccc21, the inhibition was 11.5%.
CC(C)Oc1ccc(-c2cc(=O)c3ccccc3n2C)cc1 gave an inhibition of 10.3%.
For CCOC(=O)c1cn(C2CC2)c2cc(N3CCC4=C(C3)/C(=N/OC)C(C)CS4)c(F)cc2c1=O (centres undefined), the inhibition was 86.9%.
CCCOc1ccc(C2=CSc3ccccc3N2C)cc1 was tested, and the inhibition was 0%.
In the case of Cc1ccc(S(=O)(=O)Nc2ccc3[nH]c(-c4ccco4)nc3c2)cc1, the inhibition is reported as 67.5%.
With COc1cc2c(=O)cc(-c3ccc(O)cc3)n(C)c2cc1OC the inhibition was 0%.
Compound CCOC(=O)Nc1ccc2c(c1)N(C(=O)CCN1CCN(CCO)CC1)c1ccccc1CC2 has an inhibition of 0%.
For Cn1c(-c2ccccc2)cc(=O)c2cc(O)c(O)cc21, the inhibition was 0%.
With CCc1c(O)nc(SCC(=O)Nc2nc3ccccc3s2)[nH]c1=O the inhibition was 19.1%.
Compound Cc1ccc(N(CC(=O)Nc2ccc(C(N)=O)cc2)S(=O)(=O)c2ccccc2)cc1C has an inhibition of 0.6%.
CCCOc1ccc(-c2cc(OCCN3CCCCC3)c3ccccc3n2)cc1 gave an inhibition of 88.5%.
With CCOC(=O)C1SC(NC(=S)NC(=O)c2ccccc2)=NC1C (centres undefined) the inhibition was 23.2%.
For CCOC(=O)c1cn(C2CC2)c2c(C)c(N3CCC4=C(C3)/C(=N/O)C(C)CS4)c(N)cc2c1=O (centres undefined), the inhibition was 90%.
Compound COc1ccccc1C1=Nc2ccccc2SC1 has an inhibition of 0%.
CCCOc1ccc(-c2cc(=O)c3ccccc3o2)cc1 gave an inhibition of 32.4%.
CCOC(=O)c1cn(C2CC2)c2c(C)c(N3CCC4=C(C3)C(=O)C(C)CS4)c(N)cc2c1=O (centres undefined) showed an inhibition of 50.5%.
Cn1c(-c2ccc(OCCN3CCCCC3)cc2)cc(=O)c2ccccc21 showed an inhibition of 19.8%.
Work on CCOC(=O)c1cn(C2CC2)c2cc(N3CCC4=C(C3)/C(=N/O)C(C)CS4)c(N)cc2c1=O (centres undefined) yielded an inhibition of 91.2%.
Work on CCOC(=O)c1cn(C2CC2)c2cc(N3CCC4=C(C3)C(O)CCS4)c(N)cc2c1=O (centres undefined) yielded an inhibition of 26.3%.
O=C1NC(=O)/C(=C/c2ccc(-c3cc(C(=O)O)ccc3Cl)o2)S1 was tested, and the inhibition was 15.5%.
CCOC(=O)CCCSc1nc2c(c(C(F)(F)F)c1C#N)CC(C)CC2 (centres undefined) gave an inhibition of 48.6%.
For Fc1ccc(C2=Nc3ccccc3SC2)cc1, the inhibition was 0%.
COc1ccccc1CNCc1cccc(C(F)(F)F)c1 was tested, and the inhibition was 30%.
With CCOC(=O)c1cn(C2CC2)c2cc(N3CCC4=C(C3)/C(=N/O)C(C)CS4)c(F)cc2c1=O (centres undefined) the inhibition was 22.5%.
With CCCOc1ccc(-c2cc(OCCN(CC)CC)c3ccccc3n2)cc1 the inhibition was 93.4%.
Compound CCOC(=O)c1cn(C2CC2)c2cc(N3CCC4=C(C3)/C(=N/OC)C(C)CS4)c(N)cc2c1=O (centres undefined) has an inhibition of 19.7%.
c1ccc(C2=Nc3ccccc3SC2)cc1 showed an inhibition of 0%.
With CCCOc1ccc(-c2cc(=O)c3ccccc3s2)cc1 the inhibition was 6.3%.
CSc1ccc2c(c1)N(CCC1CCCCN1C)c1ccccc1S2 (centres undefined) was tested, and the inhibition was > 88%.
With CCC(C)N1C(=O)S/C(=C/c2ccc(C(=O)O)cc2)C1=O (centres undefined) the inhibition was 0%.
With CCCOc1ccc(-c2cc(O)c3ccccc3n2)cc1 the inhibition was 0%.
Cn1c(-c2ccc(O)cc2)cc(=O)c2cc(O)c(O)cc21 was tested, and the inhibition was 0%.
Work on N#Cc1c(SCc2ccc(Cl)nc2)nc2c(c1C(F)(F)F)CCCC2 yielded an inhibition of 41.3%.
COc1cc(/C=C2\S/C(=N\c3ccccc3)N([C@@H]3CCCC[C@@H]3C)C2=O)ccc1OCC(=O)O showed an inhibition of 32.6%.
Work on Cc1ccc(-n2c(SCc3ccc(C(=O)O)cc3)nnc2-c2ccc(Cl)cc2)cc1 yielded an inhibition of 1.3%.
With N#Cc1c(-c2ccc(F)cc2)cc(-c2ccccc2)nc1SCC(=O)N1CCC[C@@H]1C(=O)O the inhibition was 36.3%.
Work on CCCOc1ccc(-c2cc(=O)c3ccccc3n2C)cc1 yielded an inhibition of 3.9%.
For Cc1sc([C@@H]2C(C#N)=C(N)OC3=C2C(=O)CC(C)(C)C3)cc1COc1ccc(Br)cc1, the inhibition was 0%.
COc1cc(/C=C2/SC(Nc3ccccc3F)=NC2=O)ccc1OCC(=O)O was tested, and the inhibition was 11.9%.
Work on CCOc1ccc(C2C(C(=O)Nc3cccnc3)=C(C)Nc3nc(CCCO)nn32)cc1OC (centres undefined) yielded an inhibition of 14.8%.
CCOC(=O)c1cn(C2CC2)c2c(C)c(N3CCC4=C(C3)C(=O)CCS4)c(N)cc2c1=O showed an inhibition of 36.8%.
With Cn1c(-c2ccc(O)cc2)cc(=O)c2ccccc21 the inhibition was 0%.
For CN(C)CCCN1c2ccccc2Sc2ccc(Cl)cc21, the inhibition was 76%.
Cc1ccc(S(=O)(=O)Nc2ccc3c(c2)nc(C)n3Cc2ccccc2)cc1 showed an inhibition of 30.6%.
For Cn1c(-c2ccc(OCCN3CCOCC3)cc2)cc(=O)c2ccccc21, the inhibition was 0%.
For Cc1ccc([C@H]2C(C#N)=C(N)Oc3cc(C)oc(=O)c32)o1, the inhibition was 0%.
Compound N#Cc1c(SCc2ccc(C(=O)O)cc2)nc2c(c1C(F)(F)F)CCCCC2 has an inhibition of 67.1%.
For CN1CCN(CCCN2c3ccccc3Sc3ccc(Cl)cc32)CC1, the inhibition was > 78%.
Work on COc1cc2c(=O)cc(-c3ccccc3)n(C)c2cc1OC yielded an inhibition of 9.4%.
Compound N#Cc1c(C(F)(F)F)cc(Cc2ccccc2)nc1SCc1ccc(C(=O)O)cc1 has an inhibition of 41.8%.
O=C(O)c1ccc(N2C(=O)C[C@@H](S/C(=N\c3ccccc3)Nc3ccccc3)C2=O)cc1 showed an inhibition of 0%.
Compound CCC(C)N1C(=O)S/C(=C\c2ccc(-c3cc(C(=O)O)ccc3Cl)o2)C1=O (centres undefined) has an inhibition of 74.7%.
c1ccc(CCN(Cc2ccccc2)Cc2cccc(OCc3ccccc3)c2)cc1 was tested, and the inhibition was 0%.
Cc1cc(C)cc(/N=C2\S/C(=C\c3ccc(C(=O)O)cc3)C(=O)N2c2cc(C)cc(C)c2)c1 gave an inhibition of 55%.
In the case of CCOC(=O)c1cn(C2CC2)c2cc(N3CCC4=C(C3)C(=O)C(C)CS4)c(N)cc2c1=O (centres undefined), the inhibition is reported as 63.5%.
Fc1ccc([C@@H]2CCNC[C@H]2COc2ccc3c(c2)OCO3)cc1 showed an inhibition of 73%.
For NS(=O)(=O)c1ccc(NC2=NC(=O)C(CC(=O)O)S2)cc1 (centres undefined), the inhibition was 0%.
C=CCOc1c(I)cc(/C=C2\C(=O)N(c3ccc(C(=O)O)cc3)N=C2c2ccccc2)cc1OC gave an inhibition of 3.8%.
For CCOC(=O)c1cn(C2CC2)c2c(C)c(N3CCC4=C(C3)/C(=N/OC)C(C)CS4)c(N)cc2c1=O (centres undefined), the inhibition was 21.4%.
Work on CCCOc1ccc(-c2cc(=O)c3cc(OC)c(O)cc3n2C)cc1 yielded an inhibition of 9.1%.
Compound CCC(C)N1C(=O)S/C(=C\c2ccc(N3CCCC3)o2)C1=O (centres undefined) has an inhibition of 0%.
CCOC(=O)c1cn(C2CC2)c2cc(N3CCC4=C(C3)/C(=N/OC)CCS4)c(N)cc2c1=O was tested, and the inhibition was 74.5%.
Work on CC(C)N1C(=O)S/C(=C/c2cc(Br)ccc2OCc2ccc(C(=O)O)cc2)C1=O yielded an inhibition of 3.1%.
In the case of CCOC(=O)CCSc1nc2c(c(C(F)(F)F)c1C#N)CC(C(C)(C)C)CC2 (centres undefined), the inhibition is reported as 25.2%.
